Measured values taken from ChEMBL document CHEMBL4842319, “Synthesis of alkynylated 1,2,4-oxadiazole/1,2,3-1H-triazole glycoconjugates: Discovering new compounds for use in chemotherapy against lung carcinoma and Mycobacterium tuberculosis” (Eur J Med Chem, 2021).
Values after ≈ are worked out from the molar mass of the structure shown.

Legend:
[1] = tested on: Mycobacterium tuberculosis; assay: Antimycobacterial activity against Mycobacterium tuberculosis H37Rv ATCC 27294 assessed as inhibition of bacterial growth incubated for 9 days by resazurin microtiter assay; format: functional; conditions: H37Rv ATCC 27294, 216 h, time 9 day
How it was run: (§1)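 REMA broth microdilution in 7H9-S medium, run in duplicate. Test compounds were serially two-fold diluted on the plate from 64 to 0.5 µg/mL. Inoculum taken from fresh Löwenstein-Jensen culture, adjusted to McFarland no. 1 and diluted 1:20. Plates were sealed and incubated at 37 °C in normal atmosphere for 9 days, then resazurin was added. Rifampicin and ethambutol served as standards. MIC reported in µg/mL.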

[2] = Cytotoxicity against human HepG2 cells assessed as reduction in cell viability incubated for 48 hrs by MTT assay; format: cell-based
How it was run: (§2)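 RAW 264.7 macrophages and HepG2 cells were cultured in DMEM at 37 °C, 5% CO2. For the assay, 10⁵ cells/well were preincubated for 24 h, then exposed to compounds at […] for 48 h, in duplicate. MTT (5 mg/mL in PBS) was added for 2 h and absorbance read at 570 nm. Untreated wells served as the negative control. CC50 obtained by regression analysis.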

[3] = tested on: Mycobacterium tuberculosis; assay: Antimycobacterial activity against Mycobacterium tuberculosis H37Ra ATCC 25177 assessed as inhibition of bacterial growth incubated for 9 days by resazurin microtiter assay; format: functional; conditions: H37Ra ATCC 25177, 216 h, time 9 day; how it was run: as §1
[4] = Cytotoxicity against mouse RAW264.7 cells assessed as reduction in cell viability incubated for 48 hrs by MTT assay; format: cell-based; how it was run: as §2
[5] = Selectivity index, ratio of CC50 for human HepG2 cells to MIC for antimycobacterial activity against Mycobacterium tuberculosis H37Rv ATCC 27294; format: toxicity; conditions: read-out: Selectivity Index
[6] = Selectivity index, ratio of CC50 for mouse RAW264.7 cells to MIC for antimycobacterial activity against Mycobacterium tuberculosis H37Rv ATCC 27294; format: toxicity; conditions: read-out: Selectivity Index
[7] = Cytotoxicity against African green monkey Vero cells assessed as reduction in cell viability measured after 5 days by MTT assay; format: cell-based; conditions: chlorocebus sabaeus, time 5 day
How it was run: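 Vero cells in DMEM with 10% inactivated FBS, plated at 1×10⁴ cells/well 24 h before treatment. Compounds were applied at 800, 400, 200, 100 and 50 µM, with at most 0.8% DMSO, for 5 days at 37 °C. MTT (1 mg/mL) was added for 4 h, formazan solubilised in DMSO and OD570 read. CC50 is the concentration giving a 50% reduction in absorbance.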

[8] = tested on: Mycobacterium tuberculosis; assay: Antimycobacterial activity against Mycobacterium tuberculosis H37Rv ATCC 27294 assessed as inhibition of bacterial growth by agar dilution method; format: functional
NCI-H460 [9] = assay: Cytotoxicity against human NCI-H460 cells assessed as inhibition of cell proliferation at 25 uM incubated for 72 hrs by MTT assay relative to control; format: functional; design: scale not given: the % may be the effect or the level left
How it was run: (§3)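 Tumor lines from NCI. PC-3, HCT-116 and NCIH-460 were grown in RPMI 1640; SKMEL-103 and AGP-01 in DMEM; all with 10% FBS at 37 °C, 5% CO2. Seeding was 0.3×10⁶ cells/mL for SKMEL-103 and AGP-01, 0.1×10⁶ for PC-3 and NCIH-460, and 0.7×10⁵ for HCT-116. Cells were exposed to compound at 25 µM for 72 h. Cells were centrifuged, 1% MTT added for 3 h, formazan dissolved in DMSO and read at 570 nm.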

HCT-116 = assay: Cytotoxicity against human HCT-116 cells assessed as inhibition of cell proliferation at 25 uM incubated for 72 hrs by MTT assay relative to control; format: functional; design: scale not given: the % may be the effect or the level left; how it was run: as §3
NCI-H460 [10] = assay: Antiproliferative activity against human NCI-H460 cells assessed as inhibition of cell growth incubated for 72 hrs by MTT assay; format: functional, cell-based; conditions: NCI-H460, 72 h
How it was run: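 NCIH-460 cells in RPMI 1640 with 10% FBS at 0.1×10⁶ cells/mL, treated for 72 h at 37 °C, 5% CO2. MTT read-out: 1% MTT for 3 h, formazan dissolved in DMSO, absorbance at 570 nm. IC50 derived from absorbances by nonlinear regression.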

PC-3 = assay: Cytotoxicity against human PC-3 cells assessed as inhibition of cell proliferation at 25 uM incubated for 72 hrs by MTT assay relative to control; format: functional; design: scale not given: the % may be the effect or the level left; how it was run: as §3
[11] = Cytotoxicity against human AGP01 cells assessed as inhibition of cell proliferation at 25 uM incubated for 72 hrs by MTT assay relative to control; format: functional; design: scale not given: the % may be the effect or the level left; how it was run: as §3
SK-MEL-103 = assay: Cytotoxicity against human SK-MEL-103 cells assessed as inhibition of cell proliferation at 25 uM incubated for 72 hrs by MTT assay relative to control; format: functional; design: scale not given: the % may be the effect or the level left; how it was run: as §3
[12] = tested on: Mycobacterium tuberculosis; assay: Antitubercular activity against Mycobacterium tuberculosis H37Rv; format: functional

SMILES | MIC [1] [µg/mL] | CC50 at 48 h [2] [µg/mL] | MIC [3] [µg/mL] | CC50 at 48 h [4] [µg/mL] | selectivity ratio [5] | selectivity ratio [6] | CC50 at 120 h [7] [µM] | MIC [8] [µg/mL] | Activity (NCI-H460 [9]) [%] | Activity (HCT-116) [%] | IC50 (NCI-H460 [10]) [µg/mL] | Activity (PC-3) [%] | Activity [11] [%] | Activity (SK-MEL-103) [%] | MIC [12] [µg/mL]
CC(=O)OC[C@H]1O[C@H](OC[C@@H](Cn2cc(CN(c3nc(-c4ccc(C(F)(F)F)cc4)no3)C3CCCCC3)nn2)OC(C)=O)C=C[C@@H]1OC(C)=O | ≥ 64 | 81.4 (≈ 113 µM) | ≥ 64 | 64.1 (≈ 89 µM) | 1.67 | < 1 | 706 |  |  |  |  |  |  |  | 
CCCCCc1ccc(-c2cn(CC(O)COc3cccc4c3OCC3(CCCCC3)C4=O)nn2)cc1 (stereo not given) |  |  |  |  |  |  |  | 0.78 (≈ 1.55 µM) |  |  |  |  |  |  | 
CC(=O)OC[C@H]1O[C@H](OC[C@@H](Cn2cc(CN(c3nc(-c4ccccc4)no3)C3CCCCC3)nn2)OC(C)=O)C=C[C@@H]1OC(C)=O | 16 (≈ 24.5 µM) | 19.9 (≈ 30.5 µM) | 16 (≈ 24.5 µM) | 28.6 (≈ 43.8 µM) | 1.24 | 1.78 | 607 |  |  |  |  |  |  |  | 
C#CCOc1ccc(-c2noc(NC3CCCCC3)n2)cc1 | 32 (≈ 108 µM) | 119 (≈ 399 µM) | 32 (≈ 108 µM) | 38.3 (≈ 129 µM) | 3.7 | 1.29 |  |  | 75.7 | 43.3 | 5.3 (≈ 17.8 µM) | 64.2 | 2.6 | 62.8 | 
CC(C)c1ccc(-c2nc(CN3CCN(c4ccnc5c(-c6cccnc6)cccc45)CC3)no2)cc1 |  |  |  |  |  |  |  |  |  |  |  |  |  |  | 0.25 (≈ 0.51 µM)
CC(=O)OC[C@H]1O[C@H](OC[C@@H](Cn2cc(CN(c3nc(-c4ccc(C)cc4)no3)C3CCCCC3)nn2)OC(C)=O)C=C[C@@H]1OC(C)=O | 16 (≈ 24 µM) | 36.8 (≈ 55.2 µM) | 8 (≈ 12 µM) | 45.3 (≈ 68 µM) | 2.3 | 2.83 | 498 |  |  |  |  |  |  |  | 
C#CCN(c1nc(-c2cccc([N+](=O)[O-])c2)no1)C1CCCCC1 | ≥ 64 | 45.5 (≈ 139 µM) | ≥ 64 | 34.2 (≈ 105 µM) | < 0.71 | < 0.53 |  |  | 5.8 | 24.8 |  | 7.2 | 46 | 44.4 | 
C#Cc1ccc(-c2noc(NC3CCCCC3)n2)cc1 | 32 (≈ 120 µM) | 54.2 (≈ 203 µM) | 32 (≈ 120 µM) | 19.8 (≈ 74.1 µM) | 1.69 | 0.62 |  |  | 34 | 60.7 |  | 46 | 44.4 | 40.1 | 
CC(=O)OC[C@H]1O[C@H](OC[C@@H](Cn2cc(CN(c3nc(-c4ccc(F)cc4)no3)C3CCCCC3)nn2)OC(C)=O)C=C[C@@H]1OC(C)=O | ≥ 64 | 28.8 (≈ 42.9 µM) | ≥ 64 | 31.5 (≈ 46.9 µM) | < 0.45 | < 0.49 |  |  | 17.7 | 44.9 |  | 7.1 | 69.4 | 20.7 | 
COc1cccc2c1C(=O)c1c(O)c3c(c(O)c1C2=O)C[C@@](O)(C(=O)CO)C[C@@H]3O[C@H]1C[C@H](N)[C@H](O)[C@H](C)O1 [DOXORUBICIN] |  |  |  |  |  |  |  |  |  |  | 0.08 (≈ 0.147 µM) |  |  |  | 
C#CCN(c1nc(-c2ccc(OC)cc2)no1)C1CCCCC1 | 64 (≈ 206 µM) | 72.5 (≈ 233 µM) | ≥ 64 | 28 (≈ 89.8 µM) | 1.13 | 0.46 |  |  | 69.1 | 40.7 | 1 (≈ 3.21 µM) | 23.7 | 57.3 | 37.3 | 
C#CCN(c1nc(-c2ccc(F)cc2)no1)C1CCCCC1 | 64 (≈ 214 µM) | 41.1 (≈ 137 µM) | 64 (≈ 214 µM) | 20.9 (≈ 69.9 µM) | 0.64 | 0.32 |  |  | 50.5 | 44.9 | 1.16 (≈ 3.88 µM) | 25.4 | 50.4 | 47.3 | 
COc1ccc(-c2noc(N(Cc3cn(C[C@H](CO[C@@H]4C=C[C@H](OC(C)=O)[C@@H](COC(C)=O)O4)OC(C)=O)nn3)C3CCCCC3)n2)cc1 | 32 (≈ 46.9 µM) | 141 (≈ 207 µM) | 16 (≈ 23.4 µM) | 86.3 (≈ 126 µM) | 4.41 | 2.7 | 575 |  | 24.2 | 24.2 |  | 21.6 | 59.2 | 29.8 | 
